High-throughput results (PubChem)
KDM4C inh – inhibitors of GASC-1 (KDM4C) histone demethylase, primary screen, biochemical, single concentration HTS; inhibition, % at 12.5 µM; GST-KDM4C 2-372, H3K9me3 peptide, LANCE TR-FRET; Lysine-specific demethylase 4C (Homo sapiens), Q9H3R0; AID 720574, 2013; 96,000 compounds, 0.15% hits;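 active = mean replicate inhibition above about 25%, with at least 55% of replicates also reaching it, limit read from the data, passing the limit was not always enough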
Target sequence (Q9H3R0 2-372 limits assumed): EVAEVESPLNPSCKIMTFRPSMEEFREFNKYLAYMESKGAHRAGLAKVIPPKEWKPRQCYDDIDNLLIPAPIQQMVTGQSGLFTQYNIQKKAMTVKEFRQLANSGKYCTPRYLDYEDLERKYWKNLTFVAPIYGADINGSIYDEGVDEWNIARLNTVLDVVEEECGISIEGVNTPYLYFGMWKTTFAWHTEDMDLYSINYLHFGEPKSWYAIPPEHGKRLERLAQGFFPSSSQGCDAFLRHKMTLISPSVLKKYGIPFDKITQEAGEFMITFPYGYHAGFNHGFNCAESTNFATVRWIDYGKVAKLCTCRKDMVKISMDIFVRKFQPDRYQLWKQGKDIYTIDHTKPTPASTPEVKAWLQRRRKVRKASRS
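Compound: one test concentration per compound; Material: GST-GASC-1 enzyme fragment 2-372; Amount: GASC-1 enzyme at 10 nM final in reaction; Also added: H3K9me3 peptide substrate, Fe(II), 2-oxoglutarate; Technique: LANCE TR-FRET; Times: 30 min demethylation and 1 h detection at room temperature.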
IDH1 mut inh – inhibitors of IDH1 R132H reductase, primary screen, biochemical, plate reader, single point. Isocitrate dehydrogenase [NADP] cytoplasmic (Homo sapiens), O75874. diaphorase/resazurin fluorescence, 60 min. inhibition, % at 10 µM. 70,000 compounds, 0.18% hits; in the data active = inhibition above about 34%;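 also: 0% = DMSO and 100% = no enzyme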
T cruzi growth-1 – T. cruzi intracellular proliferation inhibitors, primary screen, cell-based, beta-gal Tulahuen parasites, NIH3T3 host, luminescence; inhibition, % at 8.34 µM; AID 624255, 2012; T. cruzi beta-gal in NIH3T3, GalScreen luminescence, 90 h; 77,000 compounds, 5.9% hits;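 active = mean inhibition above about 93%, with at least 55% of replicates each passing it, limit read from the data, passing the limit was not always enough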
T cruzi growth-2 – T. cruzi intracellular proliferation inhibitors, confirmation, cell-based, NIH3T3 host, beta-gal parasite, luminescence, cherry-pick; T. cruzi beta-gal in NIH3T3, GalScreen luminescence, 90 h; inhibition, % at 8.35 µM; 5,600 compounds, 72% hits; AID 651739, 2012; shares compounds with T cruzi growth-1;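 active = mean replicate inhibition above about 95% and at least 55% of replicates individually reaching it, limit read from the data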
T cruzi growth-3 – inhibitors of intracellular T. cruzi replication, confirmation, NIH3T3 host cells, beta-gal parasites, cherry-pick, set 2; 5,600 compounds, 21% hits; T. cruzi beta-gal in NIH3T3, GalScreen luminescence, 90 h; inhibition, % at 2.09 µM; shares compounds with T cruzi growth-1; AID 651740, 2012;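 active = mean inhibition above about 95%, with at least 55% of replicates also reaching it, limit read from the data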;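 also: plate controls were neutral control median for no effect and positive control median for full effect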
3T3 cytotox – cytotoxicity in mouse NIH/3T3 fibroblasts, confirmation, cytotoxicity control for T. cruzi proliferation inhibitor project, cell-based, cherry-pick, single point; AID 651742, 2012; 5,600 compounds, 14% hits; shares compounds with T cruzi growth-1; NIH/3T3 viability, CellTiter-Glo ATP luminescence, 90 h; cytotoxicity (signal decrease), % at 8.35 µM;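 active = mean signal decrease across replicates above about 35% based on untreated-well scatter, with enough replicates individually passing, limit read from the data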;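 also: 0% = median of neutral control wells and 100% = median of positive control wells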
3T3 cytotox 2 – NIH/3T3 fibroblast cytotoxicity, confirmation, cytotoxicity control, cell-based, cherry-pick, single point, set 2. shares compounds with T cruzi growth-1. NIH/3T3 viability, CellTiter-Glo ATP luminescence, 90 h. 5,600 compounds, 56% hits. inhibition, % at 24.9 µM. AID 651744, 2012;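 active = mean loss of cell viability signal at or above a set limit, and enough replicates individually reaching it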;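 also: 0% = median of neutral control wells and 100% = median of positive control wells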
* marks the source's active call; other numbers are inactive results. The sample as a whole holds a higher share of hits than the screen did.

What do the screens show for `O=C(c1cccc(F)c1)N1CCCCN2[C@@H](CO)[C@@H](c3ccc(-c4ccc(F)cc4)cc3)[C@@H]2C1`?
T cruzi growth-1: 67

What do the screens show for `CCCN(C)C[C@H]1Oc2cc(C#CC(C)C)ccc2S(=O)(=O)N([C@@H](C)CO)C[C@H]1C`?
KDM4C inh: 0; IDH1 mut inh: 0; T cruzi growth-1: 94

What do the screens show for `OC[C@@H]1[C@H](c2ccc(-c3ccc(F)cc3)cc2)[C@H]2CN(Cc3ccccn3)CCCCN12`?
KDM4C inh: 0; T cruzi growth-1: 99*; T cruzi growth-2: 107*; T cruzi growth-3: 92; 3T3 cytotox: 31; 3T3 cytotox 2: 108*

What do the screens show for `CCOc1ccc(C)cc1S(=O)(=O)n1nnc2ccccc21`?
IDH1 mut inh: 0

What do the screens show for `CCCC#Cc1ccc([C@H]2[C@@H](CO)N(C(=O)C3CCC3)[C@H]2C#N)cc1`?
KDM4C inh: -2

What do the screens show for `O=C(Nc1ccccc1)N1CCCCN2[C@H](CO)[C@H](c3ccc(Br)cc3)[C@@H]2C1`?
KDM4C inh: -1; T cruzi growth-1: 56

Results for COC(=O)Nc1ccc2c(c1)N(C(=O)CCN1CCOCC1)c1ccccc1CC2 ?
IDH1 mut inh: 0

How did NC(=O)CSc1nnc(SCc2cccc3ccccc23)s1 do in these assays?
IDH1 mut inh: 0

What do the screens show for `C[C@H](O)C#Cc1ccc2c(c1)O[C@H](CN(C)Cc1ccc(-c3ccccc3)cc1)[C@H](C)CN([C@H](C)CO)S2(=O)=O`?
KDM4C inh: 0; T cruzi growth-1: 99*; T cruzi growth-2: 97*; T cruzi growth-3: 97*; 3T3 cytotox: 23; 3T3 cytotox 2: 106*

What do the screens show for `C[C@@H]1CCCCO[C@H](CN(C)S(=O)(=O)c2ccc(Cl)cc2)[C@@H](C)CN([C@@H](C)CO)C(=O)c2cc(NC(=O)NC3CCCCC3)ccc2O1`?
KDM4C inh: 0; T cruzi growth-1: 101*; T cruzi growth-2: 105*; T cruzi growth-3: 84; 3T3 cytotox: 17; 3T3 cytotox 2: 33*

What do the screens show for `O=C(CSc1nc(-c2ccccc2)cc(C(F)(F)F)n1)c1ccc(Br)cc1`?
IDH1 mut inh: 0

How did C[C@H]1CN([C@@H](C)CO)C(=O)c2cc(NC(=O)Cc3cn(C)c4ccccc34)ccc2O[C@H]1CN(C)Cc1ccc(Oc2ccccc2)cc1 do in these assays?
KDM4C inh: -4; T cruzi growth-1: 66

How did CCOC(=O)c1sc(NC(=S)Nc2cnccn2)c(C(=O)OCC)c1C do in these assays?
IDH1 mut inh: 0

Results for CCOC(=O)Cc1nc(OCC(=O)c2ccc(F)cc2)cs1 ?
IDH1 mut inh: -1

How did C[C@@H]1CCCCO[C@@H](CN(C)Cc2ccc3c(c2)OCO3)[C@H](C)CN([C@@H](C)CO)C(=O)c2cc(NC(=O)Nc3ccc4c(c3)OCO4)ccc2O1 do in these assays?
KDM4C inh: -1; T cruzi growth-1: 103*; T cruzi growth-2: 99*; T cruzi growth-3: 20; 3T3 cytotox: 19; 3T3 cytotox 2: 21

How did O=S(=O)(Cc1ccccc1)N1CCCCN2[C@H](CO)[C@@H](c3ccc(-c4cccnc4)cc3)[C@@H]2C1 do in these assays?
KDM4C inh: -1; T cruzi growth-1: 81

What do the screens show for `C[C@@H]1CN([C@H](C)CO)C(=O)c2cc(NC(=O)Nc3ccc(F)cc3)ccc2O[C@@H](C)CCCCO[C@@H]1CN(C)Cc1ccc(Cl)c(Cl)c1`?
KDM4C inh: 12; IDH1 mut inh: 0; T cruzi growth-1: 101*; T cruzi growth-2: 96*; T cruzi growth-3: 105*; 3T3 cytotox: -29; 3T3 cytotox 2: -12

What do the screens show for `O=C(Cn1c(NCCO)nc2ccccc21)c1cccc([N+](=O)[O-])c1`?
IDH1 mut inh: 0

What do the screens show for `C[C@@H]1CN([C@@H](C)CO)C(=O)c2cc(NS(=O)(=O)c3cccs3)ccc2O[C@H]1CN(C)Cc1ccc(C(=O)Nc2ccccc2N)cc1`?
KDM4C inh: 0; IDH1 mut inh: 0; T cruzi growth-1: 108*; T cruzi growth-2: 97*; T cruzi growth-3: 63; 3T3 cytotox: 4; 3T3 cytotox 2: 5

Results for Cc1noc(C)c1S(=O)(=O)N(C)C[C@H]1OCCCC[C@H](C)Oc2ccc(NS(=O)(=O)c3ccc(Cl)cc3)cc2C(=O)N([C@@H](C)CO)C[C@@H]1C ?
KDM4C inh: 1; T cruzi growth-1: 94

What do the screens show for `CN(C)CC(=O)N1CCCCN2[C@H](CO)[C@H](c3ccc(/C=C/c4ccccc4)cc3)[C@H]2C1`?
KDM4C inh: -1; T cruzi growth-1: 32

How did COc1ccc(S(=O)(=O)Nc2ccc3c(c2)C(=O)N([C@@H](C)CO)C[C@@H](C)[C@@H](CN(C)S(=O)(=O)c2ccc(OC)cc2)OCCCC[C@@H](C)O3)cc1 do in these assays?
KDM4C inh: 0; IDH1 mut inh: 2; T cruzi growth-1: 100*; T cruzi growth-2: 107*; T cruzi growth-3: 102*; 3T3 cytotox: -5; 3T3 cytotox 2: 7

What do the screens show for `COc1ccc(S(=O)(=O)Nc2ccc3c(c2)C(=O)N([C@H](C)CO)C[C@H](C)[C@@H](CN(C)S(=O)(=O)c2ccc(Cl)cc2)OCCCC[C@@H](C)O3)cc1`?
KDM4C inh: 0; IDH1 mut inh: 1; T cruzi growth-1: 101*; T cruzi growth-2: 108*; T cruzi growth-3: 28; 3T3 cytotox: 6; 3T3 cytotox 2: 36*

How did COc1cc(Cl)c(C)cc1NC(=O)CSc1nc2ccccc2s1 do in these assays?
IDH1 mut inh: 0

What do the screens show for `COc1cc(-c2ccccn2)nc(/C=N/O)c1S(C)=O` (configuration not stated)?
IDH1 mut inh: 0

How did Cc1ccc([N+](=O)[O-])cc1NC(=O)C1(c2ccccc2)CCN(S(=O)(=O)c2ccccc2)CC1 do in these assays?
IDH1 mut inh: 0
